Results reported in ChEMBL document CHEMBL1139366, “Non-peptide macrocyclic histone deacetylase inhibitors” (J Med Chem, 2009).

Key:
[1] = target: Histone deacetylase (HDAC1 and HDAC2) (Homo sapiens, UniProt Q13547+Q92769); assay: Inhibition of HDAC1/2 from human HeLa cells nuclear extract by cell free fluorimetric assay; format: cell-based
[2] = target: T1, Histone deacetylase 8 (Homo sapiens, UniProt Q9BY41); assay: Inhibition of HDAC8 from human HeLa cells nuclear extract by cell free fluorimetric assay
T1 sequence (Q9BY41 whole entry): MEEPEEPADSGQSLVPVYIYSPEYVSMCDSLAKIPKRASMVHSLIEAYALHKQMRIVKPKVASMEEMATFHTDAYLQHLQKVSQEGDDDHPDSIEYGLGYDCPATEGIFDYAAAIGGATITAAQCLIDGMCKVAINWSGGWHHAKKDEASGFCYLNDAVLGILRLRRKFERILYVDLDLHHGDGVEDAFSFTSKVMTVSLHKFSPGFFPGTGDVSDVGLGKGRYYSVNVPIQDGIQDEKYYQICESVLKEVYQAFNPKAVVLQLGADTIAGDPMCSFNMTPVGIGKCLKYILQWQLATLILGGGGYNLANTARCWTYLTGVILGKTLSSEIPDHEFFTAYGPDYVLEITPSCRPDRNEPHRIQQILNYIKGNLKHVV

[3] = target: T2, Protein deacetylase HDAC6 (Homo sapiens, UniProt Q9UBN7); assay: Inhibition of HDAC6 from human HeLa cells nuclear extract by cell free fluorimetric assay
T2 sequence (Q9UBN7 whole entry): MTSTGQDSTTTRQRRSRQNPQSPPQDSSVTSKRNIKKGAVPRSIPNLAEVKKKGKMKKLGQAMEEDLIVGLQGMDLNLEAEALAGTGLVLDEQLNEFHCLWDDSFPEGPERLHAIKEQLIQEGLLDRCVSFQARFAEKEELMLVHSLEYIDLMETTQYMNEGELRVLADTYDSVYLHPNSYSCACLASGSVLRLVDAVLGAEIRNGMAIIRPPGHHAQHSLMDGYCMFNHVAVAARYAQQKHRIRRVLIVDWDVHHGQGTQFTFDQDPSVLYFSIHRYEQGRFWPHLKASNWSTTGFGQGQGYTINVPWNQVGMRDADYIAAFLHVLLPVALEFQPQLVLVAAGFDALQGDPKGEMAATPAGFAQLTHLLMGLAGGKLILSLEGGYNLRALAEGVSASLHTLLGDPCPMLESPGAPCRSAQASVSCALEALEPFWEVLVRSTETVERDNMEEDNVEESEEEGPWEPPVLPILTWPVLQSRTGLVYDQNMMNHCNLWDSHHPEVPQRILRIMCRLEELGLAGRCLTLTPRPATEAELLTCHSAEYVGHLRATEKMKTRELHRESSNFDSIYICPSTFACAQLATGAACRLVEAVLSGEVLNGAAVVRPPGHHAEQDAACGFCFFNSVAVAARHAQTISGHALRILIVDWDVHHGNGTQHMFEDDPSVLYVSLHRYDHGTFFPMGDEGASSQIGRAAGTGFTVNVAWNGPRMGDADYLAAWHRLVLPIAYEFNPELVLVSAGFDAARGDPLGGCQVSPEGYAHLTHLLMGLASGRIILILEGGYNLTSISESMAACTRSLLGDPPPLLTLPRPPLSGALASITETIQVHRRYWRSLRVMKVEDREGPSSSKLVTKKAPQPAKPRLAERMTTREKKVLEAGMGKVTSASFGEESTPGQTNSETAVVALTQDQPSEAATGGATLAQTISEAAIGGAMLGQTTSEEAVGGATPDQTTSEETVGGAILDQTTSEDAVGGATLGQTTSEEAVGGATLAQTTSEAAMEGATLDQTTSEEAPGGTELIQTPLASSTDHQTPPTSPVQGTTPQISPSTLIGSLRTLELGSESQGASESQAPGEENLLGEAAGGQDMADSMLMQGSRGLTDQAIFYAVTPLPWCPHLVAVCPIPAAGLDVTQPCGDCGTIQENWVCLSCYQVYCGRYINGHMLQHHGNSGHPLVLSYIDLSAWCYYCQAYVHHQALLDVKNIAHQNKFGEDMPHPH

[4] = test system: SK-MES-1; assay: Cytotoxicity against human SKMES1 cells after 72 hrs by trypan blue exclusion assay; format: functional, cell-based; conditions: SK-MES-1, 72 h
[5] = test system: NCI-H69; assay: Cytotoxicity against human NCI-H69 cells after 72 hrs by trypan blue exclusion assay; format: functional, cell-based; conditions: NCI-H69, 72 h
[6] = test system: DU-145; assay: Cytotoxicity against human DU145 cells after 72 hrs by trypan blue exclusion assay; format: functional, cell-based; conditions: DU-145, 72 h
Summary of the method: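 DU-145 prostate cancer cells kept in recommended complete medium at 37 °C, 5% CO₂, passaged 24 h before dosing. Compounds taken from 10 mM DMSO stocks and diluted in DMSO plus fresh medium, final DMSO 0.1%; control wells got fresh medium only. Viability read by trypan blue staining after 72 h. EC₅₀ = concentration giving 50% loss of viability, from duplicate of four simultaneous experiments.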

[7] = Cytotoxicity against human primary lung fibroblasts after 72 hrs by trypan blue exclusion assay; format: ADME, cell-based; conditions: Fibroblast
[8] = test system: HMEC; assay: Cytotoxicity against HMEC after 72 hrs by trypan blue exclusion assay; format: ADME, cell-based; conditions: Homo sapiens

IC50 [1] | IC50 [2] | IC50 [3] | SMILES | EC50 [4] | EC50 [5] | EC50 [6] | EC50 [7] | EC50 [8]
13.9 nM | 994 nM | 78 nM | CC[C@H]1OC(=O)[C@H](C)[C@@H](O[C@H]2C[C@@](C)(OC)[C@@H](O)[C@H](C)O2)[C@H](C)[C@@H](O[C@@H]2O[C@H](C)C[C@H](N(C)Cc3ccc(-c4cn(CCCCCCC(=O)NO)nn4)cc3)[C@H]2O)[C@](C)(O)C[C@@H](C)CN(C)[C@H](C)[C@@H](O)[C@]1(C)O | 2330 nM | 3450 nM | 1880 nM | > 10000 nM | > 10000 nM
4.1 nM |  | 89.3 nM | CC[C@H]1OC(=O)[C@H](C)[C@@H](O[C@H]2C[C@@](C)(OC)[C@@H](O)[C@H](C)O2)[C@H](C)[C@@H](O[C@@H]2O[C@H](C)C[C@H](N(C)Cc3ccc(-c4cn(CCCCCCC(=O)NO)nn4)cc3)[C@H]2O)[C@](C)(OC)C[C@@H](C)C(=O)[C@H](C)[C@@H](O)[C@]1(C)O | 1330 nM | 1450 nM | 1120 nM | > 10000 nM | > 10000 nM
10.6 nM | 1020 nM | 117 nM | CC[C@H]1OC(=O)[C@H](C)[C@@H](O)[C@H](C)[C@@H](O[C@@H]2O[C@H](C)C[C@H](N(C)Cc3ccc(-c4cn(CCCCCCC(=O)NO)nn4)cc3)[C@H]2O)[C@](C)(O)C[C@@H](C)CN(C)[C@H](C)[C@@H](O)[C@]1(C)O | 2560 nM | 3010 nM | 1970 nM | > 10000 nM | > 10000 nM
